Experimental data reported in article PMC9948766 (Science translational medicine, 2022).
Where two headings read alike, the source gives them in different places.

Columns and labels:
[1] = Pharmacokinetics and biodistribution of ^125I-RLX after intraarticular injection; design: species or system Sprague Dawley rats; settings: rat, in vivo
[2] = Circular dichroism of RLX secondary structure; type: physicochemical
[3] = cited from earlier work
[4] = test system: atraumatic rat model of shoulder arthrofibrosis; assay: Histological assessment of rat shoulder joints; type: in vivo, Sprague Dawley rats
Procedure, shortened: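 Female Sprague Dawley rats with contracted shoulders receiving intraarticular doses (repeated 2 μg/kg injections or saline; or single 10 μg/kg microparticles or unloaded particles at equivalent PLGA mass) from remobilization. Joints fixed and decalcified at 14 or 56 days; coronal sections stained with H&E, Masson's Trichrome, Safranin O. Immune activation scored on H&E; axillary pouch thickness measured; n=5; mean ± STDev; ANOVA.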

[5] = test system: mouse models of myocardial infarction; settings: cited from earlier work
[6] = humans, intravenous injection; cited from earlier work

CL [1]: 20.6 (15.1, 31.8) (mL/kg)·hr
average plasma exposure, Cavg [1]: 2.05 ng/mL/h
clearance at the time of dose re-administration [1]: > 99%
maximum plasma exposure, Cmax [1]: 16 ng/mL
t1/2-α [1]: 0.954 (0.852, 1.15) h
t1/2-α (effective synovial half-life) [1]: 0.305 (0.280, 0.346) h
inflammatory infiltrate, histological scoring ([4]; 14 days post-treatment, n=5): negligible inflammation
inflammatory infiltrate, histological scoring ([4]; 56 days post-treatment, n=5): negligible inflammation
Substance: human relaxin-2 [RLX]
alpha helical structure (CD) after encapsulation processing ([2]; after organic solvents, mechanical and thermal forces of encapsulation): maintenance of the alpha helical structure
alpha helical structure (CD, negative peaks at 208 and 222 nm) after extended incubation ([2]; long-term incubation at 37 °C): maintenance of the alpha helical structure
toxicological profile ([3]; acute heart failure, 30 μg/kg/day continuous IV infusion over 48 hr): favorable toxicological profile
toxicological profile ([3]; induction of labor, 75μg/kg/day continuous IV infusion over 24 hr): favorable toxicological profile
joint architecture ([4]; 56 days after remobilization, H&E, Masson's Trichrome): restored delineation of the humeral head and glenoid surface, absence of fibrotic adhesions
synovial membrane thickness in the axillary pouch ([4]; 56 days, n=5): restoration to baseline values
bioactive average plasma exposure concentration, Cavg [5]: 20 to 40 ng/mL
half-life [6]: 1.6 h
